In series [1] the target is Nuclear factor NF-kappa-B complex (Homo sapiens) (UniProt Q00653+P19838+Q04206). Description: Inhibition of NF-kappaB in human HepG2 cells assessed as inhibition of TNF-alpha-induced luciferase reporter gene expression at 10 uM preincubated for 1 hr followed by TNF-alpha stimulation measured after 4 hrs relative to control. It counts as cell-based. The method, boiled down: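 HepG2 cells stably carrying an NF-κB-luciferase reporter, grown in DMEM with 10% FBS and penicillin/streptomycin at 37 °C, 5% CO2. Seeded overnight at 5 × 10^4 cells/well (24-well), preincubated 1 h with compound at 10 μM, then stimulated with TNFα (10 ng/mL) for 4 h. Luciferase activity read in cell lysates; mean ± SEM, n = 3.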

For another series, the system named is HepG2. Description: Cytotoxicity against human HepG2 cells at 10 uM. The format is cell-based. To be noted: hepg2, 10 µM.

These results are taken from ChEMBL document CHEMBL3232886, “C-17 lactam-bearing limonoids from the twigs and leaves of Amoora tsangii” (J Nat Prod, 2014).

Calls of active or inactive are those of the source. The calls are words filed in the database; no cut-off is given here.

Nuclear factor NF-kappa-B complex (Homo sapiens), sequence (P19838 whole entry, looked up): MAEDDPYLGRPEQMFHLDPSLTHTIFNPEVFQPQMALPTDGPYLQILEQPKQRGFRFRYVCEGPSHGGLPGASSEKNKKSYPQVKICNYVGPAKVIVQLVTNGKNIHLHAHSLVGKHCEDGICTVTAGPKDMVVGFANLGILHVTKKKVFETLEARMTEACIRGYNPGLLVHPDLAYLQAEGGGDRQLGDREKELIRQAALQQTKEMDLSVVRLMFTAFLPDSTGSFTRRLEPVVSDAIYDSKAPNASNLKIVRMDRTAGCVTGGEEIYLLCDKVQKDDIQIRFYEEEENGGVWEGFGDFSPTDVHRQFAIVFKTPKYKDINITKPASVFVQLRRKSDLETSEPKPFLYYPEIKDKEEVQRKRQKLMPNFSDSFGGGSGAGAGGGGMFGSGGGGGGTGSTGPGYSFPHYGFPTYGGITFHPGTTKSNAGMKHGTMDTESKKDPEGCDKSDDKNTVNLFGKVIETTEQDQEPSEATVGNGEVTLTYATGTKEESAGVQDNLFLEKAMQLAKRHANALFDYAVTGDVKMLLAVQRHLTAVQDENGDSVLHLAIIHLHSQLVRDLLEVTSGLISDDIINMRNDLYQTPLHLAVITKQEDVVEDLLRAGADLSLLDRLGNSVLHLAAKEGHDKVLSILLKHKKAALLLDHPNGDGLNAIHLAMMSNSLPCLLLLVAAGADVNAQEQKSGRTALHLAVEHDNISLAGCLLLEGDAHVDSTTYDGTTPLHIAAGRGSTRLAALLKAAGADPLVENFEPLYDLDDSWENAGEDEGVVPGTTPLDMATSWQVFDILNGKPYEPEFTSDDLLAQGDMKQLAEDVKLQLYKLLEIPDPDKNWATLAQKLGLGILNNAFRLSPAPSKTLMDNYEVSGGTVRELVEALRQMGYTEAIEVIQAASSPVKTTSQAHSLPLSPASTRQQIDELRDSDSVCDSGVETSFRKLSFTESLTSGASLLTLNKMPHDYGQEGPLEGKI
Nuclear factor NF-kappa-B complex (Homo sapiens), sequence (Q00653 whole entry, looked up): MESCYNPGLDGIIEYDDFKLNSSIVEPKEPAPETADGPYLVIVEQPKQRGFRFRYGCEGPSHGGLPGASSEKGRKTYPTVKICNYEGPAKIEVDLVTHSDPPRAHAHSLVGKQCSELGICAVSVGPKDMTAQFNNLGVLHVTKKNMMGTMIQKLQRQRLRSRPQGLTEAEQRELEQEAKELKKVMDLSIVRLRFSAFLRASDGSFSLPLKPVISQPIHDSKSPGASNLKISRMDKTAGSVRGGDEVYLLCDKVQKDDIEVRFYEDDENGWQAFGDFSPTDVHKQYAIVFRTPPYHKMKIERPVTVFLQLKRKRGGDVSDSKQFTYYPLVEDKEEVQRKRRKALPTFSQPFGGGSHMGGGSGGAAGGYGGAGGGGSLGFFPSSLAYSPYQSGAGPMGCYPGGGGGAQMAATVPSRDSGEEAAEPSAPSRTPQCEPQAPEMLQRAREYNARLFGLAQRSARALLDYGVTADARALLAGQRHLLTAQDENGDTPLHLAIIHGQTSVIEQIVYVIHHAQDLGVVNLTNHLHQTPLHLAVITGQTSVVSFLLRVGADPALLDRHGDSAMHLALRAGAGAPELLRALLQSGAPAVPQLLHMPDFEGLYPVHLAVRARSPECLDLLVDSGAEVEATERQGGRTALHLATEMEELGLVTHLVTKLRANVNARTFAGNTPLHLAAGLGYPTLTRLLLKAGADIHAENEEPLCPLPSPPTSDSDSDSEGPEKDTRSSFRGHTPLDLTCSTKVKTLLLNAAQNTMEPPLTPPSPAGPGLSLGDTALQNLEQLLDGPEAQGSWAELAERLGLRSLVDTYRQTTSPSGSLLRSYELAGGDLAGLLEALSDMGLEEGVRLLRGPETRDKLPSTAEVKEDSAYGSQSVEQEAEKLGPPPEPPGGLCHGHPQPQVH
Nuclear factor NF-kappa-B complex (Homo sapiens), sequence (Q04206 whole entry, looked up): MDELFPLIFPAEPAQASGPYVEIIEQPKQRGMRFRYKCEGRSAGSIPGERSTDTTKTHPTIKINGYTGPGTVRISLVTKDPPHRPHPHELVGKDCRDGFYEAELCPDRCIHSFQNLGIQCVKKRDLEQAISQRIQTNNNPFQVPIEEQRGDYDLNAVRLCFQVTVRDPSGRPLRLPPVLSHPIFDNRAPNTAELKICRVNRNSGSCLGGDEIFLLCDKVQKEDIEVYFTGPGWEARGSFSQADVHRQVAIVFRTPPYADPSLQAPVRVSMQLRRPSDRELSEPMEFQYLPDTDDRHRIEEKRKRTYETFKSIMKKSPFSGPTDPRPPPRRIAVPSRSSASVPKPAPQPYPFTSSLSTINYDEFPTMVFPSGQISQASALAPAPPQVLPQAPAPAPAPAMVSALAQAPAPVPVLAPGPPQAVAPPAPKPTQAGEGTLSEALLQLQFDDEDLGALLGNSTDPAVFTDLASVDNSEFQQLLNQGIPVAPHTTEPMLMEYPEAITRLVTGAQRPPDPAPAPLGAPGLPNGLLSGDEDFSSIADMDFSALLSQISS

Turning to `C=C1[C@@H]([C@@]2(C)C=CC(=O)OC(C)(C)[C@@H]2CC(=O)OC)[C@@H](OC(C)=O)[C@H](OC(=O)c2ccccc2)[C@@]2(C)[C@H](C3=CCN(C)C3=O)C[C@H]3O[C@]132`, the inhibition result in series [1] is “inactive”. Also, the Activity entry with HepG2 is “Non-toxic”.

On to `C=C1[C@@H]([C@@]2(C)C=CC(=O)OC(C)(C)[C@@H]2CC(=O)OC)[C@@H](OC(C)=O)[C@H](OC(=O)C(C)CC)[C@@]2(C)[C@H](C3=CCNC3=O)C[C@H]3O[C@]132` (stereo not given in full), for which, in series [1], the inhibition entry was “inactive”. Also, in the series with HepG2, the Activity entry is given as “Non-toxic”.

As for `C=C1[C@@H]([C@@]2(C)C=CC(=O)OC(C)(C)[C@@H]2CC(=O)OC)[C@@H](OC(C)=O)[C@H](OC(=O)C(C)CC)[C@@]2(C)[C@H](C3=CC(=O)NC3)C[C@H]3O[C@]132` (stereo not given in full), in series [1], the inhibition is 64%. In addition, in the series with HepG2, the Activity result was “Non-toxic”.

For the compound `C=C1[C@@H]([C@@]2(C)C=CC(=O)OC(C)(C)[C@@H]2CC(=O)OC)[C@@H](OC(C)=O)[C@H](OC(=O)c2ccccc2)[C@@]2(C)[C@H](C3=CCNC3=O)C[C@H]3O[C@]132` (relative stereo), in series [1], the inhibition result is “inactive”. In the series on HepG2, the Activity result is given as “Non-toxic”.

`C=C1[C@@H]([C@@]2(C)C=CC(=O)OC(C)(C)[C@@H]2CC(=O)OC)[C@@H](OC(C)=O)[C@H](OC(=O)c2ccccc2)[C@@]2(C)[C@H](C3=CC(=O)NC3)C[C@H]3O[C@]132` (relative stereo): in series [1], the inhibition result was “inactive”. Further, the Activity entry in the series on HepG2 is recorded as “Non-toxic”.
